Laboratory results as given in ChEMBL document CHEMBL1138306, “New antioxidant polyphenols from the medicinal mushroom Inonotus obliquus” (Bioorg Med Chem Lett, 2007).
pIC50: −log10 of the molar value.

Key:
Format in all cases: functional
[1] = Antioxidant activity assessed as superoxide radical scavenging activity by xanthine oxidase method
Outline: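 Superoxide generated by xanthine/xanthine oxidase in 50 mM potassium phosphate buffer (pH 7.8) containing 1 mM EDTA, 0.04 mM NBT, 0.18 mM xanthine and 250 mU/mL xanthine oxidase. Samples tested at a series of concentrations. Incubation 30 min at 37 C in the dark. Superoxide reduction of NBT to blue formazan used as read-out. IC50 determined.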

[2] = Ratio of IC50 for drug to trolox for ABTS radical scavenging activity
Outline: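 ABTS radical cation made from 7 mM aqueous ABTS stock reacted with 2.45 mM potassium persulfate, left 12 h in the dark. Radical solution mixed with samples in ethanol. Absorbance read at 734 nm up to 6 min after mixing. IC50 expressed relative to trolox.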

[3] = Ratio of IC50 for drug to trolox for DPPH radical scavenging activity

pIC50 [1] | Structure (SMILES) | Ratio IC50 [2] | Ratio IC50 [3]
4.04 | CC(=O)C1(O)C(c2cc3oc(=O)c4cc(O)c(O)cc4c3c(=O)o2)=Cc2cc(O)c(O)cc21 (stereo unspecified) | 0.58 | 1.42
4.01 | Cc1cc(=O)cc(-c2cc(O)c(O)cc2-c2c(O)cc(/C=C/c3ccc(O)c(O)c3)oc2=O)o1 | 0.65 | 0.82
4.99 | O=C(O)/C=C/c1ccc(O)c(O)c1 [CAFFEIC ACID] | 0.66 | 0.41
4.07 | O=c1oc2cc(/C=C/c3ccc(O)c(O)c3)oc(=O)c2c2cc(O)c(O)cc12 [PHELLIGRIDIN D] | 0.33 | 1.51
3.92 | CC1=CC(=O)C2(O1)C(c1cc3oc(=O)c4cc(O)c(O)cc4c3c(=O)o1)=Cc1cc(O)c(O)cc12 (stereo unspecified) [PHELLIGRIDIN E] | 0.4 | 1.57
4.03 | O=C1C=C(/C=C/c2ccc(O)c(O)c2)OC12C(c1cc3oc(=O)c4cc(O)c(O)cc4c3c(=O)o1)=Cc1cc(O)c(O)cc12 (stereo unspecified) [PHELLIGRIDIN G] | 0.43 | 1.48
4.03 | O=c1oc(/C=C/c2ccc(O)c(O)c2)cc(O)c1-c1cc(O)c(O)cc1/C=C/c1cc2oc(=O)c3cc(O)c(O)cc3c2c(=O)o1 [PHELLIGRIDIN I] | 0.43 | 1.45
